Only some compounds are listed: those with a hit (about 2.9% of all), similar ones and a draw of the others.
Tn6 DDE FP – inhibitors of Tn6 peptide binding to fibrin DD(E), primary screen, biochemical, fluorescence polarization, human fibrin, Tn6 probe; Fibrinogen beta chain (Homo sapiens), P02675; Fibrin DD(E) TRITC-Tn6 fluorescence polarization displacement; inhibition, % at 8.3 µM; actives 0.21% (n = 370,000); AID 720509, 2013;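 active = inhibition above a per-campaign cutoff: mean of compounds within control limits plus 3 SD, cut at about 15% in these data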;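 also: 0% = median of all compound wells on the plate and 100% = blocking peptide control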
Target sequence (P02675 whole entry, looked up): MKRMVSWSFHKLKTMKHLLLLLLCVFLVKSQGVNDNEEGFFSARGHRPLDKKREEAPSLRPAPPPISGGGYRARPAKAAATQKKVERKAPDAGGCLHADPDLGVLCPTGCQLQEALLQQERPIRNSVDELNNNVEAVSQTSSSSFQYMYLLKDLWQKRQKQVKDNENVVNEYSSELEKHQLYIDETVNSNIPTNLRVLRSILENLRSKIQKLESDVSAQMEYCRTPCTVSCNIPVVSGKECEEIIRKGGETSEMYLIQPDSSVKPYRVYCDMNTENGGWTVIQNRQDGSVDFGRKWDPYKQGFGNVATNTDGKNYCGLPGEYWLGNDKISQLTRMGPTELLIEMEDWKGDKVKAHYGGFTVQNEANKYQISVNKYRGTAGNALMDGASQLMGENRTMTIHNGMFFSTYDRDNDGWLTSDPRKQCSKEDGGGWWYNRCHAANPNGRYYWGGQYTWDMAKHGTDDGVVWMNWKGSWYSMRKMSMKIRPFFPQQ
NRP1-CendR mod – modulators of CendR peptide binding to NRP-1, primary screen, biochemical, fluorescence polarization, uHTS; AID 602438, 2012; FAM-RPARPAR peptide binding to NRP-1; Neuropilin-1 (Homo sapiens), O14786; actives 0.85% (n = 360,000); inhibition, % at 25 µM;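 active = inhibition or corrected inhibition above about 18%, plus a signal ratio from 0.5 to 1.5, limit read from the data, passing the limit was not always enough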
CRFR2-BP ag – agonists of CRF-BP/CRF-R2 complex, primary screen, cell-based, HEK293, calcium dye fluorescence, uHTS | CRF-binding protein / CRF receptor 2 complex (human) | actives 0.46% (n = 350,000) | calcium dye fluorescence (FLIPR); percent of saturating CRF peptide response | activation, % at 13.2 µM;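 active = activation of at least 50%, plus an integration ratio under a set limit after plate pattern correction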;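 also: plate controls were neutral control wells without compound for no effect and CRF at EC100 for full effect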
DDE Tn7 FP inh – inhibitors of Tn7 peptide binding to fibrin DD(E), primary screen, biochemical, fluorescence polarization, human fibrin, Tn7 probe. Fibrinogen beta chain (Homo sapiens), P02675. FP displacement of FITC-Tn7 peptide from fibrin DD(E); 0% = median of compound wells per plate. inhibition, % at 8.3 µM. actives 0.13% (n = 370,000);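 active = inhibition above the mean of compounds falling within the control limits plus 3 SD of them, cut at about 14% in these data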;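 also: 0% = plate median of compound wells and 100% = 10 µM Aha-Tn7 peptide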
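Also added: labelled Tn7 tracer, 0.1 µM; Assay system: human fibrin DD(E) protein; Amount: 2 µM fibrin DD(E); Schedule: 10 min compound pre-incubation, 3 h probe incubation at room temperature; Repeats: one replicate per compound; Read-out basis: percent inhibition; Measured by: fluorescence polarization of the labelled Tn7 tracer.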
KLK7 zymogen act – proKLK7 zymogen activators, primary screen, biochemical, fluorescence intensity; activation, % at 7 µM; purified proKLK7, EDANS-DABCYL substrate fluorescence; 100% is mature enzyme control, 0% vehicle; actives 0.9% (n = 370,000); Kallikrein-7 (Homo sapiens), P49862;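 active = activation above the mean of all tested compounds plus 3 SD, computed per campaign excluding outliers beyond control limits, cut at about 13% in these data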
CRFR2-BP antag – antagonists of CRF-BP/CRF-R2 complex, primary screen, cell-based, HEK293, calcium dye fluorescence, uHTS. CRF-induced calcium fluorescence. inhibition, % at 11.8 µM. actives 0.59% (n = 350,000). AID 588475, 2011;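 active = inhibition of the ligand-induced calcium signal above about 50% at the single tested concentration, limit read from the data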
* marks the source's active call; other numbers are inactive results.

Screening O=c1cc(-c2ccc(F)cc2)oc2ccccc12 returned Tn6 DDE FP 2, NRP1-CendR mod 7, CRFR2-BP ag -1, DDE Tn7 FP inh 1, KLK7 zymogen act 0 and CRFR2-BP antag 99*.
For CC(=O)c1ccc(NCCCN2CCC(C(O)(c3ccccc3)c3ccccc3)CC2)cc1 the results were Tn6 DDE FP -3, DDE Tn7 FP inh 2 and KLK7 zymogen act 0.
Screening COCCn1c(SCC(=O)Nc2ccccc2OC)nc2ccccc2c1=O returned Tn6 DDE FP -5, NRP1-CendR mod 3, CRFR2-BP ag 0, DDE Tn7 FP inh 1, KLK7 zymogen act 0 and CRFR2-BP antag -1.
`O=C(O)c1ccc(-n2ncc3c2/C(=C/c2cccc([N+](=O)[O-])c2)CC3)cc1` gave Tn6 DDE FP -6, NRP1-CendR mod -10, CRFR2-BP ag -6, DDE Tn7 FP inh 0, KLK7 zymogen act 0 and CRFR2-BP antag 73*.
`CCC1CCCCN1Cc1ccc(OC)c(C)c1` (stereo not drawn) gave Tn6 DDE FP 1, NRP1-CendR mod -4, CRFR2-BP ag 65*, DDE Tn7 FP inh -2, KLK7 zymogen act 0 and CRFR2-BP antag 38.
COC(=O)[C@]12C[C@H](CC(=O)N3CCN(C(=O)C4CC4)CC3)C(=O)N(Cc3cccc4ccccc34)C1=C[C@H](C(C)(C)C)O[C@@H]2C was read as Tn6 DDE FP -4, DDE Tn7 FP inh 3 and KLK7 zymogen act 0.
Screening COC(=O)[C@]12C[C@H](CC(=O)NCCCN3CCCC3=O)C(=O)N(Cc3cccc4ccccc34)C1=C[C@H](C1CCCC1)O[C@@H]2C returned Tn6 DDE FP 9, DDE Tn7 FP inh -3 and KLK7 zymogen act 0.
`O=C1NC[C@@H](CCCCN2C[C@H](Cc3ccccc3)N(CCc3ccc(O)cc3)C(=O)C2=O)N(Cc2ccccc2)C1=O` gave Tn6 DDE FP -1, NRP1-CendR mod 18*, DDE Tn7 FP inh -1 and KLK7 zymogen act 0.
CCOc1ccc(C2C(C(=O)c3ccc(C)o3)=C(O)C(=O)N2c2cc(C)on2)cc1OC (stereo not drawn) was read as Tn6 DDE FP -2, NRP1-CendR mod 21*, CRFR2-BP ag 4, DDE Tn7 FP inh 2, KLK7 zymogen act 1 and CRFR2-BP antag -8.
Screening COc1nnc(-c2ccc(C(=O)N3C[C@@H]4C[C@H](C3)c3cccc(=O)n3C4)cc2)c2ccccc12 returned Tn6 DDE FP 2, NRP1-CendR mod 19*, CRFR2-BP ag -1, DDE Tn7 FP inh 8, KLK7 zymogen act 0 and CRFR2-BP antag 21.
Screening Cc1ccc(F)c(S(=O)(=O)NC(=O)C2(C)CCN2C(=O)c2ccc(C3CCCCC3)cc2)c1 (stereo not drawn) returned Tn6 DDE FP -6, NRP1-CendR mod 26*, DDE Tn7 FP inh -1 and KLK7 zymogen act 0.
`CCNC(=S)NNC(=O)c1cccs1` gave Tn6 DDE FP -2, NRP1-CendR mod 7, CRFR2-BP ag -1, DDE Tn7 FP inh -2, KLK7 zymogen act 6 and CRFR2-BP antag -1.
For COc1cc(OC)c(-c2c3cc(O)c(=O)cc-3oc3cc(O)c(O)cc23)cc1OC the results were Tn6 DDE FP active, NRP1-CendR mod 135, CRFR2-BP ag 171*, DDE Tn7 FP inh -21, KLK7 zymogen act 4 and CRFR2-BP antag -138.
`O=C(O)CCCC(=O)Nc1nncs1` gave Tn6 DDE FP -3, NRP1-CendR mod -7, CRFR2-BP ag -2, DDE Tn7 FP inh -4, KLK7 zymogen act 0 and CRFR2-BP antag 1.
Screening O=S1(=O)CCOC[C@H](Cc2ccccc2)N1Cc1cccc(F)c1 returned Tn6 DDE FP 7, NRP1-CendR mod 35*, CRFR2-BP ag -3, DDE Tn7 FP inh 4, KLK7 zymogen act 0 and CRFR2-BP antag -1.
For O=c1c2ccccc2[nH]n1[C@@H](Cc1ccccc1)Cn1cc(-c2ccc(-c3ccccc3)cc2)nn1 the results were Tn6 DDE FP -9, DDE Tn7 FP inh -6 and KLK7 zymogen act 0.
`Cn1c(=O)n(Cc2ccccc2Cl)c2ccccc21` gave Tn6 DDE FP 4, NRP1-CendR mod -9, CRFR2-BP ag 0, DDE Tn7 FP inh -2, KLK7 zymogen act 1 and CRFR2-BP antag 53*.
`Cn1c(SCc2nc3ccccc3s2)nnc1-c1cccs1` gave Tn6 DDE FP 6, NRP1-CendR mod 44*, CRFR2-BP ag 1, DDE Tn7 FP inh -8, KLK7 zymogen act 0 and CRFR2-BP antag -3.
For CCN(CC)c1ccc(C(=O)O)cc1 the results were Tn6 DDE FP 3, NRP1-CendR mod -11, CRFR2-BP ag 2, DDE Tn7 FP inh 6, KLK7 zymogen act 0 and CRFR2-BP antag -3.
`O=C(O)c1ccc(-c2nc(-c3ccc(Cl)cc3Cl)cs2)cc1` gave Tn6 DDE FP -1, NRP1-CendR mod 3, CRFR2-BP ag -2, DDE Tn7 FP inh 4, KLK7 zymogen act 0 and CRFR2-BP antag 67*.
Screening Cc1ccc(S(=O)(=O)N2CCOCC2)cc1C(=O)N1C(=O)c2cccc(N)c2C1=O returned Tn6 DDE FP -2, NRP1-CendR mod -24, CRFR2-BP ag 9, DDE Tn7 FP inh 1, KLK7 zymogen act -5 and CRFR2-BP antag -18.
For COc1ccc(OC)c(NC(=O)NCCc2c[nH]c3ccccc23)c1 the results were Tn6 DDE FP -6, NRP1-CendR mod 4, CRFR2-BP ag -1, DDE Tn7 FP inh -2, KLK7 zymogen act 0 and CRFR2-BP antag 9.
For COC(=O)[C@H](C(C)C)N1Cc2nnn(Cc3ccccc3)c2C=CS1(=O)=O the results were Tn6 DDE FP 6, DDE Tn7 FP inh 1 and KLK7 zymogen act -1.
For O=C1c2cccc3cccc(c23)C(=O)N1OS(=O)(=O)c1ccc(Br)cc1 the results were Tn6 DDE FP 3, NRP1-CendR mod -3, CRFR2-BP ag 0, DDE Tn7 FP inh -3, KLK7 zymogen act 1 and CRFR2-BP antag 6.
Screening COC(=O)[C@]12C[C@H](CC(=O)N3CCC(c4ccccc4)CC3)C(=O)N(CCC3=CCCCC3)C1=C[C@H](C1CCCC1)O[C@@H]2C returned Tn6 DDE FP 8, DDE Tn7 FP inh 6 and KLK7 zymogen act 0.

From PubChem
